Experimental findings from ChEMBL document CHEMBL1121506, “Evaluation of rotenone and related compounds as antagonists of slow-reacting substance of anaphylaxis” (J Med Chem, 1980) are described below.

In brackets after ≈: the same amount, converted by molar mass.

The species named for assay [1] is Cavia porcellus. In words: Compound was evaluated for the inhibitory activity against Histamine in guinea pig ileum. The class given is functional. Also on record: concentration or dose not given beside the values.
Assay [2] is filed under the species Cavia porcellus. In words: Compound was evaluated for the inhibitory activity against Acetylcholine in guinea pig ileum. Also noted: concentration or dose not given beside the values. The class given is functional.
Assay [3] concerns Cavia porcellus. The assay is described as follows: Compound was evaluated in vivo for collapse time in guinea pig anaphylaxis model at dose 10 mg/kg. In kind it is functional. Put shortly: (§1)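 Guinea pigs were sensitized with 10% ovalbumin (1 mL s.c. plus 1 mL i.p.), and about 4 weeks later received the antagonist orally. They were then exposed to aerosolized ovalbumin, with collapse time as the endpoint and no collapse within 6 min taken as maximal protection. Groups (4–15 animals) were compared with controls by one-way ANOVA and Dunnett's test after Bartlett's test.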

The species named for assay [4] is Cavia porcellus. In words: Compound was evaluated for the inhibitory activity against slow reacting substance of anaphylaxis (SRS-A) of guinea pig ileum. The class given is functional, organism-based. In short, it runs like this: (§2)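 Guinea pig ileum strip in Tyrode's solution at 37 °C, aerated with 95% O2-5% CO2. SRS-A came from rat peritoneal shock fluid after passive peritoneal anaphylaxis, and its specificity was checked against atropine (5 × 10^-7 M) and mepyramine (10^-6 M). The SRS-A dose was set to give ca. 60% of maximal contraction. Antagonist was added 2 min before challenge; percent inhibition was read, and IC50 was interpolated from dose-response curves.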

Assay [5] is filed under the species Cavia porcellus. The assay is described as follows: Compound was evaluated for the inhibitory activity against slow reacting substance of anaphylaxis (SRS-A) of guinea pig ileum;NA means not active. The class given is functional, organism-based. In short, it runs like this: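 Guinea pig ileum strip in Tyrode's solution at 37 °C, aerated with 95% O2-5% CO2. SRS-A came from rat peritoneal shock fluid after passive peritoneal anaphylaxis, dosed to give ca. 60% of maximal contraction. Atropine (5 × 10^-7 M) and mepyramine (10^-6 M) checks were run. Antagonist was added 2 min before SRS-A challenge, and percent inhibition recorded. IC50 was interpolated from two or at least three dose-response curves.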

Assay [6] relates to Cavia porcellus. In words: Compound was evaluated in vivo for collapse time in guinea pig anaphylaxis model at dose 5 mg/kg. In kind it is functional. Put shortly:
as §1

The species entered for assay [7] is Cavia porcellus. In words: Compound was evaluated for the inhibitory activity against Serotonin in guinea pig ileum. In kind it is functional.
The species entered for assay [8] is Cavia porcellus. In words: Compound was evaluated for the inhibitory activity against slow reacting substance of anaphylaxis (SRS-A) of guinea pig ileum;NA denotes not active. The class given is functional, organism-based. In short, it runs like this: as §2

As for `COc1cc2c(cc1OC)[C@@H]1C(=O)c3ccc4oc(C(C)C)cc4c3O[C@@H]1CO2` [ISOROTENONE], the Inhibition (in general, the change of the read-out against control, counted positive when it falls) in the assay filed under Cavia porcellus [1] came out at 30%; in the assay filed under Cavia porcellus [2], 28%. For the same compound, the Collapse time in the assay with Cavia porcellus [3] is 211 s. The IC50 – broadly, the concentration needed to halve the response being measured – in the assay filed under Cavia porcellus [4] is 62 ng/mL (≈ 0.157 µM).
For `C=C(C)[C@H]1Cc2c(ccc3c2OC2COc4cc(OC)c(OC)cc4C2(OC(C)=O)C3=O)O1` (stereo not given in full) [ACETYLROTENOLENE], the Inhibition in the assay filed under Cavia porcellus [1] and in the assay filed under Cavia porcellus [2] was 0% each time. In addition, the IC50 entry in the assay listed under Cavia porcellus [5] was “Not Active”.
As for `C=C(C)[C@H]1Cc2c(ccc3c2O[C@@H]2COc4cc(OC)c(OC)cc4[C@@H]2C3=O)O1` [ROTENONE], the Inhibition was 38% in the assay listed under Cavia porcellus [1], 15% in the assay listed under Cavia porcellus [2] and 92% in the assay listed under Cavia porcellus [7]. In addition, in the assay on Cavia porcellus [6], the Collapse time was determined as 288 s. Also, the IC50 in the assay listed under Cavia porcellus [4] was determined as 15.5 ng/mL (≈ 0.0393 µM).
Regarding `C=C(C)[C@H]1Cc2c(ccc3c2O[C@H]2COc4cc(OC)c(OC)cc4[C@H]2C3=O)O1`, the Inhibition stood at 28% in the assay filed under Cavia porcellus [1], 11% in the assay listed under Cavia porcellus [2] and 87% in the assay listed under Cavia porcellus [7]. In addition, the Collapse time with Cavia porcellus [3] turned out to be 240 s. This compound also showed a half-inhibitory concentration (IC50) in the assay filed under Cavia porcellus [4] of 24.7 ng/mL (≈ 0.0626 µM).
On to `C=C(C)[C@H]1Cc2c(ccc3c2OC2COc4cc(OC)c(OC)cc4C2/C3=N/O)O1` (stereo not given in full), for which the Collapse time with Cavia porcellus [3] came to 248 s. The IC50 in the assay filed under Cavia porcellus [4] was determined as 400 ng/mL (≈ 0.977 µM).
`C=C(C)[C@H]1Cc2c(ccc3c(=O)c4c(oc23)COc2cc(OC)c(OC)cc2-4)O1` [DEHYDROROTENONE]: in the assay listed under Cavia porcellus [8], the IC50 result is “Not Active”. The Inhibition in the assay listed under Cavia porcellus [1] and in the assay listed under Cavia porcellus [2] was 0% throughout. The figures for the Collapse time in the assay on Cavia porcellus [6] and in the assay on Cavia porcellus [3] were 216 s and 248 s, respectively.
Turning to `COc1cc2c(cc1OC)[C@@H]1C(=O)c3ccc4c(c3O[C@@H]1CO2)C[C@H](C(C)C)O4`, the Inhibition in the assay listed under Cavia porcellus [1] amounted to 29%; in the assay filed under Cavia porcellus [2] it was 25%; in the assay filed under Cavia porcellus [7] it was 60%. Also, the concentration for half-maximal inhibition (IC50) in the assay filed under Cavia porcellus [4] was found to be 23.8 ng/mL (≈ 0.06 µM).
`C=C(C)[C@H]1Cc2c(ccc3c2OC2COc4cc(OC)c(OC)cc4C2/C3=N/OC(C)=O)O1` (stereo not given in full) came in with an IC50 in the assay listed under Cavia porcellus [4] of 400 ng/mL (≈ 0.886 µM).
Still for that read-out and setting: under `COc1cc2c(cc1OC)[C@]1(O)C(=O)c3ccc4c(c3O[C@@H]1CO2)C=CC(C)(C)O4` [TEPHROSIN] stands 200 ng/mL (≈ 0.487 µM).
As for `C=C(C)[C@H]1Cc2c(ccc(C(=O)Cc3cc(OC)c(OC)cc3OCC(=O)O)c2O)O1`, the Inhibition in the assay listed under Cavia porcellus [1] and in the assay filed under Cavia porcellus [2] was 0% in each case. The same compound came in with a Collapse time in the assay with Cavia porcellus [3] of 167 s. Further, the IC50 entry in the assay listed under Cavia porcellus [5] is “Not Active”.
In turn, `C=C(C)[C@H]1Cc2c(ccc3c2OC2COc4cc(OC)c(OC)cc4C2/C3=N/OC(=O)OCC)O1` (stereo not given in full) [O-CARBETHOXY ROTENONE OXIME] had an IC50 in the assay listed under Cavia porcellus [4] of 400 ng/mL (≈ 0.831 µM).
Consider `CCCc1c(OCC(O)COc2ccc3c(=O)cc(C(=O)[O-])oc3c2CCC)ccc(C(C)=O)c1O.[Na+]` (stereo not given) [FPL-55712 SODIUM SALT], for which the Inhibition in the assay filed under Cavia porcellus [1], in the assay filed under Cavia porcellus [2] and in the assay listed under Cavia porcellus [7] was 0% throughout. The compound also displayed a Collapse time in the assay with Cavia porcellus [3] of 253 s. In the assay filed under Cavia porcellus [4], this compound yielded an IC50 of 42 ng/mL.
